# Assay outcomes from PubChem.
# V1R ag counter = V1a receptor agonism, counter-screen for OXTR agonists. P37288. CHO-V1R cells, Fluo-8 calcium fluorescence, agonist mode; 0% DMSO, 100% 3 nM vasopressin. activation, % at 3 µM. 0.25% of 320,000 active. AID 2797;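 active = activation above the mean activation of all tested compounds plus 3 SD, per screening run, cut at about 20% in these data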;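 note: signal is peak over basal fluorescence ratio across a 100 second FLIPR read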
# CHO parental Ca = counter-screen for OX1R antagonists: effect in parental CHO cells; 0.63% of 330,000 active; parental CHO-K1, ATP-induced calcium, Fluo-8 fluorescence; inhibition, % at 5.6 µM;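 active = inhibition above that plate's mean sample inhibition plus 3 SD, cut at about 26% in these data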;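 note: 0% = ATP-challenged DMSO wells and 100% = DMSO wells without ATP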
#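 Test system: untransfected parental CHO cell line. Compound: one dose, 5.6 µM nominal. Detection: intracellular calcium via Fluo-8 no-wash fluorescent dye. Measure: % inhibition. Benchmarks: ATP-challenged DMSO wells low, unchallenged DMSO wells high.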
# OX1R antag-1 = OX1R (human) antagonism; OX1R-expressing cells, FRET antagonist read-out; inhibition, % at 6.6 µM; 1.8% of 330,000 active; O43613; in the data active = inhibition mostly above about 38%, no sharp cut-off; inactive = mostly below about 40%;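 note: 0% = agonist challenge alone and 100% = reference antagonist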
# OX1R antag-2 = blocks the human orexin 1 receptor; 0.43% of 330,000 active; CHO/OX1R cells, Fluo-8 calcium fluorescence, orexin A; inhibition, % at 5 µM; O43613;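 active = inhibition above its plate's threshold, mean inhibition of all tested compounds on the plate plus 3 SD, cut at about 37% in these data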;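 note: 0% = orexin A challenge wells and 100% = SB-334867-A antagonist wells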
# OXTR potentiate = human OXTR potentiation; P30559; CHO-OTR cells, Fluo-8 calcium fluorescence, potentiator mode; 0% = oxytocin EC15, 100% = EC100; activation, % at 3 µM; 0.061% of 320,000 active; AID 2445;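 active = activation above that plate's cutoff, the mean activation of tested compounds plus 3 SD, cut at about 6.6% in these data, passing the limit was not always enough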;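 note: 100% uses oxytocin at 75 nM as the full agonist control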
# Target sequence (P30559 whole entry, looked up): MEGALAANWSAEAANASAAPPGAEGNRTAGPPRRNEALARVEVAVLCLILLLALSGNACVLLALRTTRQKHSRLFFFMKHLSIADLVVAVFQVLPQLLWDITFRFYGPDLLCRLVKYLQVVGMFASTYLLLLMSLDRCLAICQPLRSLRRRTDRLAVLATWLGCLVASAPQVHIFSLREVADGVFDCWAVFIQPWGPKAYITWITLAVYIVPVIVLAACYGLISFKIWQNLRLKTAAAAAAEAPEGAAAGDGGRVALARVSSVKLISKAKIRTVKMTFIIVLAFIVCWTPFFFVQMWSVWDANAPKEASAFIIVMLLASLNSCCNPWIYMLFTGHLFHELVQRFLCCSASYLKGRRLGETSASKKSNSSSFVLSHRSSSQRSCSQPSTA
#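 Assay system: CHO cell line stably expressing human OTR | Also added: Oxytocin at about EC15, sub-maximal agonist stimulus | Times: Compound 6 min at room temperature before oxytocin, 100 s read | Measured by: Fluo-8 intracellular calcium fluorescence, ex 470-495, em 515-575 nm | Controls: EC15 oxytocin alone as 0%, 75 nM oxytocin as 100%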
# OXTR agonist = agonists of human oxytocin receptor; P30559; CHO-OTR cells, Fluo-8 calcium fluorescence; normalized: DMSO 0%, oxytocin 100%; activation, % at 3 µM; 0.32% of 320,000 active; AID 2435;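 active = activation above the mean of all tested compounds plus 3 SD, cutoff set per screening run, cut at about 20% in these data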;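 note: peak over basal fluorescence ratio from a 100 s FLIPR kinetic read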
# Starred values were filed as active, the others as inactive; / = no result given. This is a sample that favours compounds with a hit; in the whole collection about 2.7% have one here.
SMILES,V1R ag counter,CHO parental Ca,OX1R antag-1,OX1R antag-2,OXTR potentiate,OXTR agonist
O=C(OC(c1ccccc1)c1nccc2ccccc12)c1cc([N+](=O)[O-])cc([N+](=O)[O-])c1 (stereo unspecified),-0.6,-30.3,62.2*,-45.3,-0.8,-1.6
CCCc1ccc(C(C)NC(=S)NCc2ccc(F)cc2)cc1 (stereo unspecified),21.4*,32.7*,10.5,25.2,-17.2,21.2*
CCN(C[C@H]1N[C@@](Cc2ccccc2)(C(=O)OC)[C@H]2C(=O)N(C)C(=O)[C@@H]12)C(=O)COc1ccccc1,0.6,-5.0,22.7,-2.1,1.5,0.5
C/C(=N/NC(=O)CNC(=O)C(c1ccccc1)c1ccccc1)c1ccco1,-0.9,-13.8,5.1,-1.6,-1.0,1.3
CCN(CC)C(=O)Cn1cc(C(=O)C(=O)NCCc2c[nH]c3ccccc23)c2ccccc21,-0.1,-6.2,46.3*,5.9,-21.7,-1.1
CCC(=O)Nc1cccc(C2=NOC3(C2)C[C@H](C(N)=O)N(C(=O)Cc2ccc([N+](=O)[O-])cc2)C3)c1 (stereo partly specified),-0.5,0.4,22.2,2.4,-11.8,-0.3
CC(=O)c1c(C)[nH]c(C(=O)OCC(=O)Nc2ccc(C)cc2[N+](=O)[O-])c1C,10.6,45.3*,39.1,10.1,-8.6,11.9
O=C(Nc1ccc(F)cc1)c1nc(S(=O)(=O)Cc2ccccc2)ncc1Cl,0.4,26.3,33.8,30.3,-0.9,-0.8
O=C(Nc1ccc(OC(F)F)cc1)Nc1cccc(C(F)(F)F)c1,9.9,60.1*,45.1*,49.7*,-23.0,18.7
CC1Cc2ccccc2N1S(=O)(=O)c1cccc(C(=O)NCCCO)c1 (stereo unspecified),1.7,-28.0,10.2,-24.4,-0.9,1.3
COc1ccc(NC(=O)CN(C)C(=O)c2sc3cc(Cl)ccc3c2Cl)cc1,0.4,-20.2,19.0,-23.7,-3.6,0.7
Cc1ccc2[nH]c(C(=O)N/N=C/c3ccccc3C(=O)O)c(-c3ccccc3)c2c1,1.4,-4.9,2.6,-23.0,-7.5,-0.4
Cc1cccc(NC(=S)N2CCC(NC(=O)C3CCCCC3)CC2)c1,1.4,-8.1,12.4,-8.1,-5.8,0.8
COc1cc(NC(=O)c2cc(-c3ccccc3)on2)cc(OC)c1OC,-0.7,-25.3,26.5,-23.2,-6.2,-0.8
CCNc1nc2nc3ccc(C)cn3c(=O)c2cc1C(=O)NCC1CCCO1 (stereo unspecified),0.1,-17.2,63.6*,-22.6,-13.8,-0.7
CC1=CC(=O)C(C(C)C)=C/C1=N/OS(=O)(=O)c1ccccc1,11.5,71.5*,64.3*,75.3*,-18.1,5.4
CN(CC(=O)Nc1ccccc1Cl)C(=O)CN1C(=O)NC(c2ccccc2)(c2ccccc2)C1=O,4.3,26.2,6.1,-3.4,-12.9,4.9
C/C(COc1ccccc1)=N\NC(=O)c1nnn(-c2nonc2N)c1CSc1ccccc1,2.7,-2.1,60.2*,-2.7,-6.9,1.1
COC(=O)c1ccc(COC(=O)c2[nH]c(C)c(C(C)=O)c2C)o1,10.6,38.1*,44.9,11.3,-18.9,11.2
C/C(=N\Nc1ccc([N+](=O)[O-])cc1[N+](=O)[O-])C(C)(C)C(C(=O)O)C(=O)O,0.8,-7.1,73.0*,-10.2,-2.5,0.7
COCCCn1c(C(=O)NCCN2CCOCC2)cc2c(=O)n3ccccc3nc21,0.0,-6.2,51.6,-17.5,-1.5,-0.1
O=C(/C=C/c1ccc([N+](=O)[O-])cc1)N1CCN(Cc2ccccc2)CC1,1.6,3.7,37.5,-6.4,-7.1,0.1
Fc1ccccc1/C=C/c1ccc2ccccc2n1,0.4,-26.0,72.5*,-20.7,-4.4,-3.1
Cc1cc(C)c(C)c(S(=O)(=O)NCCCn2ccnc2)c1C,2.4,-9.2,5.0,-18.6,7.6,3.8
COc1ccc(-n2nc(C(=O)NCC(=O)Nc3cccc(Cl)c3)c3ccccc3c2=O)cc1,1.2,-24.5,16.1,-30.7,-6.2,1.0
SMILES,V1R ag counter,CHO parental Ca,OX1R antag-1,OX1R antag-2,OXTR potentiate,OXTR agonist
Oc1c(C=Nc2cccc3cccnc23)sc2ccccc12,65.5*,49.0*,43.5,99.0*,-24.7,48.2*
COc1ccccc1C1CCCN1Cc1nc(-c2ccc(C)s2)oc1C (stereo unspecified),0.0,-26.5,49.2,-29.6,-2.6,-1.9
COc1ccccc1NC(=O)COC(=O)Cn1cnc2c1c(=O)n(C)c(=O)n2C,0.9,-0.4,6.7,-9.9,-7.6,1.2
CC1CCc2nc3ccccc3c(C(=O)OCC(=O)NC3CCS(=O)(=O)C3)c2C1 (stereo unspecified),-1.0,-14.2,25.9,-22.9,-5.1,-1.1
O=c1[nH]c2cc(C(F)(F)F)ccc2n1-c1cc(C(F)(F)F)ccc1O,5.9,83.8*,22.1,51.2*,-8.5,3.4
Cc1cc(C(=O)NC2CCCc3c2cnn3-c2ccc(C(C)(C)C)cc2)nn1C (stereo unspecified),11.8,50.8*,23.4,9.3,-11.2,5.9
CCOC(=O)/C(C(=Nc1ccccc1)Nc1ccccc1)=C(\C)O,-2.1,-26.0,0.3,-34.8,0.8,-1.8
O=C1/C(=N\S(=O)(=O)c2cccs2)C([n+]2cccc(Cc3ccccc3)c2)=C([O-])c2ccccc21,1.4,50.7*,48.2*,33.1,-12.2,-1.5
COc1ccc(OC)c(COC(=O)c2cc([N+](=O)[O-])ccc2N2CCOCC2)c1,-0.9,-15.4,32.2*,5.3,-10.2,-1.6
O=C(O)CCn1c2ccccc2c2nc3ccccc3nc21,0.6,-4.1,48.8*,-8.5,-4.9,0.6
CCN1C(=O)c2cccc3c(N)ccc(c23)C1=O,104.3*,46.3*,18.6,58.5*,-10.1,76.6*
Cc1ccc(S(=O)(=O)N2[C@@H](c3ccccc3)C(C(=O)O)=CC[C@H]2c2ccc(Cl)c(Cl)c2)cc1,0.1,-13.6,55.4*,-4.9,-9.3,-1.0
O=C(O)c1ccc(OCC(O)Cn2c3ccccc3c3ccccc32)cc1 (stereo unspecified),43.6*,38.3*,13.3,32.4,-8.1,21.6*
CC(=O)N(C)c1ccc(N=Nc2c(C)[nH]n(C(N)=S)c2=O)cc1,0.2,-1.2,55.9*,-0.6,-0.4,0.0
CN(C)C(CNC(=O)CNC(=O)Cc1cccc2ccccc12)c1ccccc1 (stereo unspecified),-1.1,-10.8,6.4,-12.5,-0.8,0.7
Cc1ccc(C(=O)NCCc2nnc3c(C(F)(F)F)cc(Cl)cn23)o1,-0.5,-2.9,19.2,-3.2,-19.4,-1.1
CCOC(=O)C(C(=O)OCC)c1cc(Br)c2noc3c2c1C(=O)c1ccccc1-3,8.6,38.5*,51.2,42.9,-4.9,11.8
CC(=O)c1cccc(NS(=O)(=O)c2ccc(N/C=C\C(=O)c3ccc(C)cc3)cc2)c1,7.2,46.6*,53.3,49.5*,-18.9,5.2
CC(OC(=O)C1CSC2(C)CCC(=O)N12)C(=O)Nc1ccc(F)cc1 (stereo unspecified),1.6,-7.7,5.9,12.9,-0.3,2.8
COC(=O)C(C)Oc1cc(C)ccc1COc1ccc(-n2nc(C)n(C(F)F)c2=O)cc1 (stereo unspecified),-0.8,-23.6,13.8,-32.1,-14.2,-3.2
Cc1cc(C(=O)COC(=O)c2ccc([N+](=O)[O-])o2)c(C)n1CC1CCCO1 (stereo unspecified),1.2,-0.1,67.0*,-12.3,-11.2,2.1
